{"data": "Assay results of several laboratories", "CDK3": "Cyclin-dependent kinase 3 (CDK3, Homo sapiens, UniProt Q00526)", "CDK3 with cyclin E": "Cyclin-dependent kinase 3, with cyclin E (CDK3, Homo sapiens, UniProt Q00526)", "CDK3 with cyclin E1": "Cyclin-dependent kinase 3, with cyclin E1 (CDK3, Homo sapiens, UniProt Q00526)", "CDK3 with cyclin E2": "Cyclin-dependent kinase 3, with cyclin E2 (CDK3, Homo sapiens, UniProt Q00526)", "note": "Protocols differ between the studies behind these lines."}
{"Compound": "NS(=O)(=O)c1cc(NC(=O)Cc2ccccc2)ccc1Oc1cccc(Cl)c1", "target": "CDK3", "assay": "cell-free assay, competition with immobilised ligand", "conditions": "1 µM", "quantity": "remaining binding", "value": "92%"}
{"Compound": "Cc1ccc(C(=O)NCc2ccsc2)cc1C#Cc1cn(C(C)C)c2ncnc(N)c12", "target": "CDK3 with cyclin E", "assay": "enzyme activity, inhibitor", "conditions": "1 µM", "quantity": "activity vs control", "value": "98%"}
{"Compound": "O=C1NC(=O)c2cc(Nc3ccc(F)cc3)c(Nc3ccc(F)cc3)cc21", "target": "CDK3 with cyclin E", "assay": "cell-free assay", "conditions": "0.5 µM", "quantity": "remaining signal", "value": "98.9%"}
{"Compound": "Cc1nccc(COC(=O)N2C[C@@H]3[C@@H](CNC(=O)c4ccc5[nH]nnc5c4)[C@@H]3C2)n1", "target": "CDK3", "assay": "cell-free assay, competition with immobilised ligand", "conditions": "1 µM", "quantity": "remaining binding", "value": "97%"}
{"Compound": "O=C(CSc1nc2nccnc2c(=O)n1CCc1ccccc1)Nc1nccs1", "target": "CDK3 with cyclin E1", "assay": "enzyme activity, inhibitor", "conditions": "10 µM", "quantity": "inhibition", "value": "-19%"}
{"Compound": "CC(C)(C)c1nc2c(s1)c1nc(N)ncc1c1ccc(NS(=O)(=O)c3c(F)cccc3F)c(F)c12", "target": "CDK3 with cyclin E1", "assay": "enzyme activity, inhibitor, radiometric", "conditions": "1 µM", "quantity": "remaining activity", "value": "98%"}
{"Compound": "O=C(Nc1cnn(-c2csc(C(=O)NC3COC3)c2)c1)Nc1ccccc1Cl", "target": "CDK3 with cyclin E2", "assay": "enzyme activity, inhibitor", "conditions": "5 µM", "quantity": "remaining activity", "value": "95.8%"}
{"Compound": "Cc1ccc(Nc2nccc(N(C)c3ccc4c(C)n(C)nc4c3)n2)cc1S(N)(=O)=O", "target": "CDK3 with cyclin E", "assay": "enzyme activity, inhibitor", "conditions": "0.3 µM", "quantity": "inhibition", "value": "-4%"}
{"Compound": "CC(C)(O)[C@H]1CC[C@H](Nc2ccc3ncc(-c4cccc(C(F)(F)F)c4)n3n2)CC1", "target": "CDK3 with cyclin E", "assay": "enzyme activity, inhibitor", "conditions": "1 µM", "quantity": "remaining activity", "value": "105%"}
{"Compound": "COc1cc(-c2cn(C3CCc4c(F)cccc4N(CC(F)(F)F)C3=O)nn2)ccc1-n1cnc(C)c1 (centres unmarked)", "target": "CDK3", "assay": "cell-free assay, competition with immobilised ligand", "conditions": "1 µM", "quantity": "remaining binding", "value": "100%"}
{"Compound": "CC(C)c1ccc(NC(=O)c2cccs2)c(-c2nc3ccccc3[nH]c2=O)c1", "target": "CDK3 with cyclin E", "assay": "enzyme activity, inhibitor", "conditions": "1 µM", "quantity": "activity vs control", "value": "109%"}
{"Compound": "Cc1sc(C(=O)NC2COC2)cc1-n1cc(NC(=O)Nc2c(F)cccc2Cl)cn1", "target": "CDK3 with cyclin E", "assay": "enzyme activity, inhibitor", "conditions": "10 µM", "quantity": "remaining activity", "value": "91.2%"}
{"Compound": "COc1cccc(CNC(=O)c2nc3scc(COCc4ccc(C(=O)O)cc4)c3c(=O)[nH]2)c1", "target": "CDK3", "assay": "cell-free assay, competition with immobilised ligand", "conditions": "1 µM", "quantity": "remaining binding", "value": "100%"}
{"Compound": "CCCS(=O)(=O)Nc1ccc(F)c(C(=O)c2c[nH]c3ncc(-c4ccc(Cl)cc4)cc23)c1F", "target": "CDK3 with cyclin E", "assay": "enzyme activity, inhibitor", "conditions": "1 µM", "quantity": "inhibition", "value": "< 10%"}
{"Compound": "CO[C@@H](C)c1c(Nc2ccc([C@@H](N(C)C(=O)C3CCS(=O)(=O)CC3)C(F)(F)F)cc2)cnc2cc(Cl)nn12", "target": "CDK3", "assay": "cell-free assay, competition with immobilised ligand", "conditions": "1 µM", "quantity": "remaining binding", "value": "88%"}
{"Compound": "O=C1Nc2ccc(Cl)cc2C1=Cc1cc(Cl)c(O)c(Cl)c1", "target": "CDK3 with cyclin E", "assay": "cell-free assay", "conditions": "0.5 µM", "quantity": "remaining signal", "value": "85.4%"}
{"Compound": "Cc1cc(NC(=O)c2cccc(S(F)(F)(F)(F)F)c2)cc(-n2ccn3nc(-c4cccnc4)cc23)c1", "target": "CDK3", "assay": "cell-free assay, competition with immobilised ligand", "conditions": "1 µM", "quantity": "remaining binding", "value": "100%"}
{"Compound": "O=C(Nc1cnn(-c2csc(C(=O)NC3COC3)c2)c1)Nc1c(F)cccc1Cl", "target": "CDK3 with cyclin E2", "assay": "enzyme activity, inhibitor", "conditions": "5 µM", "quantity": "remaining activity", "value": "109%"}
{"Compound": "CNC(=O)c1cc(Oc2ccc(NC(=O)Nc3ccc(Cl)c(C(F)(F)F)c3)cc2)ccn1", "target": "CDK3 with cyclin E", "assay": "enzyme activity, inhibitor", "conditions": "0.3 µM", "quantity": "inhibition", "value": "-6%"}
{"Compound": "CC(C)(C)c1nc(-c2cccc(NS(=O)(=O)c3c(F)cccc3F)c2F)c(-c2ccnc(N)n2)s1", "target": "CDK3 with cyclin E1", "assay": "enzyme activity, inhibitor, radiometric", "conditions": "1 µM", "quantity": "remaining activity", "value": "103%"}
{"Compound": "CS(=O)(=O)NCC[C@H](NC(=O)c1cncc2c1cnn2-c1ccc(F)cc1)c1ccnc(S(C)(=O)=O)c1", "target": "CDK3", "assay": "cell-free assay, competition with immobilised ligand", "conditions": "1 µM", "quantity": "remaining binding", "value": "100%"}
{"Compound": "CCN(CC)CCNC(=O)c1c(C)[nH]c(/C=C2\\C(=O)Nc3ccc(F)cc32)c1C", "target": "CDK3 with cyclin E", "assay": "enzyme activity, inhibitor", "conditions": "10 µM", "quantity": "inhibition", "value": "41%"}
{"Compound": "Cc1ccc(-n2nc(C(C)(C)C)cc2NC(=O)Nc2ccc(OCCN3CCOCC3)c3ccccc23)cc1", "target": "CDK3 with cyclin E", "assay": "enzyme activity, inhibitor", "conditions": "10 µM", "quantity": "inhibition", "value": "-10%"}
